Laboratory results as given in article PMC3359018 (Chemical science (Royal Society of Chemistry : 2010), 2011).

What was measured:
[1] = biological target: T1, extracellular domain of DC-SIGN (immobilized tetrameric DC-SIGN) (Homo sapiens, UniProt Q9NNX6); type: binding; conditions: read-out: Kd of probe to immobilized tetrameric DC-SIGN
T1 sequence (Q9NNX6 59-404 limits assumed): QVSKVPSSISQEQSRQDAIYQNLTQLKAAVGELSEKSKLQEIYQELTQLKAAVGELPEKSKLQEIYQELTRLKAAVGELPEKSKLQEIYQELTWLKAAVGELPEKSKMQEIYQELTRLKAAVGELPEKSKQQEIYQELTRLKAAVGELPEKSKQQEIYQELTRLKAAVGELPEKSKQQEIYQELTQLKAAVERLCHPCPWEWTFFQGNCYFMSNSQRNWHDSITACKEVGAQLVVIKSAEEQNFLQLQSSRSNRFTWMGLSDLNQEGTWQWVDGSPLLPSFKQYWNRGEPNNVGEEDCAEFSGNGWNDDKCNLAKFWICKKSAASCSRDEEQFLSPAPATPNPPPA

[2] = biological target: T2, DC-SIGN producing Raji cells (Homo sapiens, UniProt Q9NNX6); test: Flow cytometry assay of binding and uptake of fluorescent mannosylated probe; type: cell-based; conditions: competitor at 100 mM; Man-Fl-BSA probe
T2 sequence (Q9NNX6 1-404): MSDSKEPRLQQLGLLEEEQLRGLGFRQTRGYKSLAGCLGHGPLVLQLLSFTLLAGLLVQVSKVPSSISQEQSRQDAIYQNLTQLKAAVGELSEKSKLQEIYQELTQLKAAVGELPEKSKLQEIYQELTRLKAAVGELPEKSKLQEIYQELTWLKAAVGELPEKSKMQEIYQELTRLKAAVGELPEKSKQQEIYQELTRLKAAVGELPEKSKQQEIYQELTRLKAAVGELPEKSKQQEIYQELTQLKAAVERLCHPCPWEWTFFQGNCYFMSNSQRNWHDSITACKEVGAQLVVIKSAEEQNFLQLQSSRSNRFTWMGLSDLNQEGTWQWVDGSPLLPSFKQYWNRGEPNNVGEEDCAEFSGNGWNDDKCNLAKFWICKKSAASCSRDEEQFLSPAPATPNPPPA
How it was run: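 Raji (Burkitt's lymphoma) cells stably transfected with a DC-SIGN expression vector. Surface DC-SIGN was checked with AZND1-PE antibody by microscopy and with DCN46-FITC by flow cytometry. Cells were exposed to fluorescent Man-Fl-BSA with or without test compound; ManNAc (100 mM) served as carbohydrate competitor. Percent inhibition was taken from the geometric mean fluorescence, normalized to cells without inhibitor.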

| Kd [1] | probe uptake by DC-SIGN-positive cells [2] | Compound |
| --- | --- | --- |
| 2000 µM |  | Man-Fl-BSA: fluorescent mannosylated glycoconjugate probe (fluorescein, mannose, BSA) |
|  | significant decrease | CC(=O)N[C@@H]1C(O)O[C@H](CO)[C@@H](O)[C@@H]1O (some centres unmarked) [ManNAc, N-acetylmannosamine] |
